ChEMBL document CHEMBL1137756, “Induction of apoptosis promoted by Bang52; a small molecule that downregulates Bcl-x(L)” (2009)
Calls of active or inactive are those of the source. No cut-off for these calls is given here.

Legend:
TK6 [1] = assay: Induction of p53 phosphorylation at Ser15 in human TK6 cells expressing wild type p53 at 25 uM after 8 hrs by Western blot analysis; type: functional, cell-based
Method in brief: (§1)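 TK6 and WTK1 cells (NH32 also run) treated 8 h at 25 μM, vehicle or doxorubicin 0.1 μM. Extracts immunoblotted for p53, phospho-p53 (Ser15), p21cip1/Waf1 and β-actin.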

TK6 [2] = assay: Induction of apoptosis in human TK6 cells expressing wild type p53 assessed as increase in PARP cleavage at 0.1 uM after 8 hrs by Western blot analysis; type: functional, cell-based
Method in brief: (§2)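 Exposure for 8 h to vehicle, 0.1 μM doxorubicin or 25 μM test agents, followed by protein extraction. Western blots probed for cleaved PARP, caspase-3 and β-actin as loading reference.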

TK6 [3] = assay: Induction of p53 transcriptional activity in human TK6 cells expressing wild type p53 assessed as p21-Cip1/Waf1 expression at 25 uM after 8 hrs by Western blot analysis; type: functional, cell-based; method in brief: as §1
WTK1 [4] = assay: Induction of apoptosis in human WTK1 cells expressing p53 M237I mutant assessed as decrease in pro-caspase 3 level at 0.1 uM after 8 hrs by Western blot analysis; type: functional, cell-based; method in brief: as §2
WTK1 [5] = assay: Induction of apoptosis in human WTK1 cells expressing p53 M237I mutant assessed as increase in cleaved caspase 3 level at 0.1 uM after 8 hrs by Western blot analysis; type: functional, cell-based; method in brief: as §2
WTK1 [6] = assay: Induction of p53 phosphorylation at Ser15 in human WTK1 cells expressing p53 M237I mutant at 25 uM after 8 hrs by Western blot analysis; type: functional, cell-based; method in brief: as §1
[7] = Cell cycle arrest in human TK6 cells expressing wild type p53 assessed as accumulation at sub-G0/G1 phase at 0.1 uM after 72 hrs by flow cytometry; type: functional, cell-based
Method in brief: (§3)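 Cells exposed 72 h to vehicle or compound (0.1 μM doxorubicin or 25 μM others) and harvested. Washed twice in ice-cold PBS, then resuspended in hypotonic solution (50 μg/ml propidium iodide, 25 μg/ml RNase, 0.1% sodium citrate, 0.1% Triton X-100) and held 1.5 h at 4°C in the dark. Flow cytometry at 10,000 events per histogram; cell death taken as the sub-G0/G1 fraction.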

WTK1 [8] = assay: Induction of p53 transcriptional activity in human WTK1 cells expressing p53 M237I mutant assessed as p21-Cip1/Waf1 expression at 25 uM after 8 hrs by Western blot analysis; type: functional, cell-based; method in brief: as §1
TK6 [9] = assay: Induction of p53 phosphorylation at Ser15 in human TK6 cells expressing wild type p53 at 0.1 uM after 8 hrs by Western blot analysis; type: functional, cell-based
Method in brief: (§4)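 Exposure for 8 h to vehicle, 0.1 μM doxorubicin or 25 μM test agents, followed by protein extraction. Western blots probed for total p53, phospho-p53 (Ser15), p21cip1/Waf1 and β-actin.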

WTK1 [10] = assay: Induction of p53 transcriptional activity in human WTK1 cells expressing p53 M237I mutant assessed as p21-Cip1/Waf1 expression at 0.1 uM after 8 hrs by Western blot analysis; type: functional, cell-based; method in brief: as §4
NH32 [11] = assay: Induction of apoptosis in p53 deficient human NH32 cells assessed as increase in PARP cleavage at 0.1 uM after 8 hrs by Western blot analysis; type: functional, cell-based; method in brief: as §2
[12] = Cell cycle arrest in p53 deficient human NH32 cells assessed as accumulation at sub-G0/G1 phase at 0.1 uM after 72 hrs by flow cytometry; type: functional, cell-based; method in brief: as §3
TK6 [13] = assay: Induction of apoptosis in human TK6 cells expressing wild type p53 assessed as increase in cleaved caspase 3 level at 0.1 uM after 8 hrs by Western blot analysis; type: functional, cell-based; method in brief: as §2
WTK1 [14] = assay: Induction of apoptosis in human WTK1 cells expressing p53 M237I mutant assessed as increase in PARP cleavage at 0.1 uM after 8 hrs by Western blot analysis; type: functional, cell-based; method in brief: as §2
[15] = Cell cycle arrest in human WTK1 cells expressing p53 M237I mutant assessed as accumulation at sub-G0/G1 phase at 0.1 uM after 72 hrs by flow cytometry; type: functional, cell-based; method in brief: as §3
NH32 [16] = assay: Induction of apoptosis in p53 deficient human NH32 cells assessed as decrease in pro-caspase 3 level at 0.1 uM after 8 hrs by Western blot analysis; type: functional, cell-based; method in brief: as §2
TK6 [17] = assay: Induction of p53 transcriptional activity in human TK6 cells expressing wild type p53 assessed as p21-Cip1/Waf1 expression at 0.1 uM after 8 hrs by Western blot analysis; type: functional, cell-based; method in brief: as §4
WTK1 [18] = assay: Induction of p53 phosphorylation at Ser15 in human WTK1 cells expressing p53 M237I mutant at 0.1 uM after 8 hrs by Western blot analysis; type: functional, cell-based; method in brief: as §4
TK6 [19] = assay: Induction of apoptosis in human TK6 cells expressing wild type p53 assessed as decrease in pro-caspase 3 level at 0.1 uM after 8 hrs by Western blot analysis; type: functional, cell-based; method in brief: as §2
NH32 [20] = assay: Induction of apoptosis in p53 deficient human NH32 cells assessed as increase in cleaved caspase 3 level at 0.1 uM after 8 hrs by Western blot analysis; type: functional, cell-based; method in brief: as §2
[21] = Cell cycle arrest in human TK6 cells expressing wild type p53 assessed as accumulation at sub-G0/G1 phase after 72 hrs by flow cytometry; type: functional, cell-based; method in brief: as §3
TK6 [22] = assay: Cytotoxicity against human TK6 cells expressing wild type p53; type: functional, cell-based
WTK1 [23] = assay: Induction of apoptosis in human WTK1 cells expressing p53 M237I mutant assessed as increase in cleaved caspase 3 level at 25 uM after 8 hrs by Western blot analysis; type: functional, cell-based
Method in brief: (§5)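 TK6, NH32 and WTK1 cells treated 8 h with 25 μM or vehicle; doxorubicin 0.1 μM as comparator. Protein extracts analysed by Western blot probed for cleaved PARP, caspase-3 and β-actin.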

[24] = Cell cycle arrest in human TK6 cells expressing wild type p53 assessed as accumulation at sub-G0/G1 phase at 25 uM after 72 hrs by flow cytometry; type: functional, cell-based
Method in brief: (§6)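 B lymphoblast lines TK6 (wild-type p53), NH32 (p53−/−) and WTK1 (mutant p53) exposed 72 h to 25 μM against vehicle; doxorubicin 0.1 μM as p53-dependent control. Washed twice in ice-cold PBS, held 1.5 h at 4°C in the dark in hypotonic fluorochrome solution (50 μg/ml propidium iodide, 25 μg/ml RNase, 0.1% citrate, 0.1% Triton X-100). Sub-G0/G1 apoptotic percentage from 10,000 events per flow histogram.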

NH32 [25] = assay: Induction of apoptosis in p53 deficient human NH32 cells assessed as increase in PARP cleavage at 25 uM after 8 hrs by Western blot analysis; type: functional, cell-based; method in brief: as §5
TK6 [26] = assay: Induction of apoptosis in human TK6 cells expressing wild type p53 assessed as reduction of Bcl-Xl level at 25 uM after 8 hrs by Western blot analysis; type: functional, cell-based
Method in brief: (§7)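 TK6, NH32 and WTK1 cells exposed 8 h to 25 μM, vehicle, or doxorubicin 0.1 μM. Protein extracted and Bcl-xL level assessed by Western blot.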

TK6 [27] = assay: Induction of apoptosis in human TK6 cells expressing wild type p53 assessed as increase in PARP cleavage at 25 uM after 8 hrs by Western blot analysis; type: functional, cell-based; method in brief: as §5
TK6 [28] = assay: Induction of apoptosis in human TK6 cells expressing wild type p53 assessed as early stage apoptotic cell population at 25 uM after 8 hrs using annexin-V and 7-ADD staining by flow cytometry; type: functional
Method in brief: (§8)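 TK6 cells given 25 μM or vehicle for 8 h, washed twice in ice-cold PBS, stained with Annexin-V-PE plus 7-ADD. Flow cytometry assigned quadrant populations as percent of total cells. Histograms representative of three independent experiments.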

WTK1 [29] = assay: Induction of apoptosis in human WTK1 cells expressing p53 M237I mutant assessed as decrease in pro-caspase 3 level at 25 uM after 8 hrs by Western blot analysis; type: functional, cell-based; method in brief: as §5
TK6 [30] = assay: Induction of apoptosis in human TK6 cells expressing wild type p53 assessed as depolarization of inner mitochondrial membrane potential at 25 uM after 8 hrs by flow cytometry relative to CCCP; type: functional, cell-based
Method in brief: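 TK6 cells exposed 8 h to 25 μM, vehicle, or CCCP 100 μM as depolarisation control. Cells washed in ice-cold PBS and resuspended in PBS. Membrane potential read by flow cytometry as FL1 (JC-1 monomers) versus FL2 (aggregates) dual-parameter plots. Representative of three independent experiments.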

TK6 [31] = assay: Induction of apoptosis in human TK6 cells expressing wild type p53 assessed as live cell population at 25 uM after 8 hrs using annexin-V and 7-ADD staining by flow cytometry; type: functional; method in brief: as §8
WTK1 [32] = assay: Induction of apoptosis in human WTK1 cells expressing p53 M237I mutant assessed as increase in PARP cleavage at 25 uM after 8 hrs by Western blot analysis; type: functional, cell-based; method in brief: as §5
WTK1 [33] = assay: Induction of apoptosis in human WTK1 cells expressing p53 M237I mutant assessed as reduction of Bcl-Xl level at 25 uM after 8 hrs by Western blot analysis; type: functional, cell-based; method in brief: as §7
TK6 [34] = assay: Induction of apoptosis in human TK6 cells expressing wild type p53 assessed as necrotic cell population at 25 uM after 8 hrs using annexin-V and 7-ADD staining by flow cytometry; type: functional; method in brief: as §8
TK6 [35] = assay: Induction of apoptosis in human TK6 cells expressing wild type p53 assessed as increase in cleaved caspase 3 level at 25 uM after 8 hrs by Western blot analysis; type: functional, cell-based; method in brief: as §5
TK6 [36] = assay: Induction of apoptosis in human TK6 cells expressing wild type p53 assessed as decrease in pro-caspase 3 level at 25 uM after 8 hrs by Western blot analysis; type: functional, cell-based; method in brief: as §5
[37] = Cell cycle arrest in p53 deficient human NH32 cells assessed as accumulation at sub-G0/G1 phase at 25 uM after 72 hrs by flow cytometry; type: functional, cell-based; method in brief: as §6
NH32 [38] = assay: Induction of apoptosis in p53 deficient human NH32 cells assessed as increase in cleaved caspase 3 level at 25 uM after 8 hrs by Western blot analysis; type: functional, cell-based; method in brief: as §5
NH32 [39] = assay: Induction of apoptosis in p53 deficient human NH32 cells assessed as reduction of Bcl-Xl level at 25 uM after 8 hrs by Western blot analysis; type: functional, cell-based; method in brief: as §7
[40] = Cell cycle arrest in human WTK1 cells expressing p53 M237I mutant assessed as accumulation at sub-G0/G1 phase at 25 uM after 72 hrs by flow cytometry; type: functional, cell-based; method in brief: as §6
NH32 [41] = assay: Induction of apoptosis in p53 deficient human NH32 cells assessed as decrease in pro-caspase 3 level at 25 uM after 8 hrs by Western blot analysis; type: functional, cell-based; method in brief: as §5
TK6 [42] = assay: Induction of apoptosis in human TK6 cells expressing wild type p53 assessed as late stage apoptotic cell population at 25 uM after 8 hrs using annexin-V and 7-ADD staining by flow cytometry; type: functional; method in brief: as §8

## COc1cccc2c1C(=O)c1c(O)c3c(c(O)c1C2=O)C[C@@](O)(C(=O)CO)C[C@@H]3O[C@H]1C[C@H](N)[C@H](O)[C@H](C)O1
TK6 [1]
  Activity: inactive
TK6 [2]
  Activity: Active
TK6 [3]
  Activity: inactive
WTK1 [4]
  Activity: Active
WTK1 [5]
  Activity: Active
WTK1 [6]
  Activity: inactive
[7]
  Activity: Active
WTK1 [8]
  Activity: inactive
TK6 [9]
  Activity: Active
WTK1 [10]
  Activity: inactive
NH32 [11]
  Activity: Active
[12]
  Activity: inactive
TK6 [13]
  Activity: Active
WTK1 [14]
  Activity: Active
[15]
  Activity: inactive
NH32 [16]
  Activity: Active
TK6 [17]
  Activity: Active
WTK1 [18]
  Activity: Active
TK6 [19]
  Activity: Active
NH32 [20]
  Activity: Active

## O=C(CCNC(=O)C(F)F)c1ccccc1
[21]
  Activity: inactive
TK6 [22]
  Activity: Not toxic

## NCCNC(=O)C(F)F
[21]
  Activity: inactive
TK6 [22]
  Activity: Not toxic

## O=C1C2CCN(CC2)C1(CO)CO
TK6 [1]
  Activity: inactive
WTK1 [23]
  Activity: inactive
[24]
  Activity: Active
NH32 [25]
  Activity: inactive
TK6 [26]
  Activity: Active
TK6 [3]
  Activity: inactive
WTK1 [6]
  Activity: inactive
WTK1 [8]
  Activity: inactive
TK6 [27]
  Activity: inactive
TK6 [28]
  Activity: 14.9%
WTK1 [29]
  Activity: inactive
TK6 [30]
  Activity: inactive
TK6 [31]
  Activity: 66.1%
WTK1 [32]
  Activity: inactive
WTK1 [33]
  Activity: inactive
TK6 [34]
  Activity: 1.3%
TK6 [35]
  Activity: inactive
TK6 [36]
  Activity: inactive
[37]
  Activity: Active
NH32 [38]
  Activity: inactive
NH32 [39]
  Activity: inactive
[40]
  Activity: Active
NH32 [41]
  Activity: inactive
TK6 [42]
  Activity: 17.6%
